How the values were obtained:
DLD-1 = test: Cytotoxicity against human DLD1 cells after 72 hrs by MTT assay; format: functional; conditions: DLD-1, 72 h
Method in brief: (§1)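 Cells seeded at 5×10^3 per well in DMEM with 10% FBS, preincubated 4 h, then exposed to serial dilutions for 72 h. MTT at 1 mg/mL added for 4 h at 37 °C, formazan dissolved in DMSO, absorbance read at 570 nm. Triplicate assays; GI50 from non-linear regression of sigmoidal dose-response curves.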

[1] = Cytotoxicity against human U87 cells after 72 hrs by MTT assay; format: functional, U-87MG ATCC; conditions: U-87 MG; method in brief: as §1
HeLa = test: Cytotoxicity against human HeLa cells after 72 hrs by MTT assay; format: functional; method in brief: as §1
SiHa = test: Cytotoxicity against human SiHa cells after 72 hrs by MTT assay; format: functional; method in brief: as §1
[2] = Cytotoxicity against human A172 cells after 72 hrs by MTT assay; format: functional; conditions: A 172, 72 h; method in brief: as §1
B16 = test: Cytotoxicity against mouse B16 cells after 72 hrs by MTT assay; format: functional; conditions: B16, 72 h; method in brief: as §1

SMILES	GI50 (DLD-1) [nM]	GI50 [1] [nM]	GI50 (HeLa) [nM]	GI50 (SiHa) [nM]	GI50 [2] [nM]	GI50 (B16) [nM]
C[C@H]1[C@H](n2nncc2-c2ccc(F)cc2)O[C@@H]2O[C@]3(C)CC[C@H]4[C@H](C)CC[C@@H]1[C@@]24OO3	310	90	60	80	80	770
C[C@H]1[C@H](n2cc(-c3ccc(F)cc3)nn2)O[C@@H]2O[C@]3(C)CC[C@H]4[C@H](C)CC[C@@H]1[C@@]24OO3	480	160	50	140	130	110
C[C@H]1[C@H](n2cc(-c3ccccc3C(F)(F)F)nn2)O[C@@H]2O[C@]3(C)CC[C@H]4[C@H](C)CC[C@@H]1[C@@]24OO3	2380	290	190	320	290	340
CCCCCc1ccc(-c2cn([C@H]3O[C@@H]4O[C@]5(C)CC[C@H]6[C@H](C)CC[C@@H]([C@@H]3C)[C@@]46OO5)nn2)cc1	840	270	240	440	260	340
C[C@@H]1[C@@H](n2cc(-c3cccc(Cl)c3)nn2)O[C@@H]2O[C@]3(C)CC[C@H]4[C@H](C)CC[C@@H]1[C@@]24OO3	1170	350	210	410	330	280
C[C@H]1[C@H](n2nncc2-c2cccc(Cl)c2)O[C@@H]2O[C@]3(C)CC[C@H]4[C@H](C)CC[C@@H]1[C@@]24OO3	40	100	60	160	130	100
COc1ccc(-c2cnnn2[C@@H]2O[C@@H]3O[C@]4(C)CC[C@H]5[C@H](C)CC[C@@H]([C@H]2C)[C@@]35OO4)cc1	880	230	90	240	210	290
C[C@@H]1[C@@H](n2cc(-c3ccccc3)nn2)O[C@@H]2O[C@]3(C)CC[C@H]4[C@H](C)CC[C@@H]1[C@@]24OO3	280	150	30	140	110	200
C[C@H]1[C@H](n2nncc2-c2ccccc2C(F)(F)F)O[C@@H]2O[C@]3(C)CC[C@H]4[C@H](C)CC[C@@H]1[C@@]24OO3	170	80	70	80	80	80
C[C@H]1[C@H](n2nncc2-c2ccccc2)O[C@@H]2O[C@]3(C)CC[C@H]4[C@H](C)CC[C@@H]1[C@@]24OO3	600	200	40	140	150	220
C[C@H]1[C@H](n2cc(-c3ccccc3)nn2)O[C@@H]2O[C@]3(C)CC[C@H]4[C@H](C)CC[C@@H]1[C@@]24OO3	930	500	580	730	570	780
CCCCCc1ccc(-c2cnnn2[C@@H]2O[C@@H]3O[C@]4(C)CC[C@H]5[C@H](C)CC[C@@H]([C@H]2C)[C@@]35OO4)cc1	220	90	40	100		80
Cc1ccc(-c2cn([C@@H]3O[C@@H]4O[C@]5(C)CC[C@H]6[C@H](C)CC[C@@H]([C@H]3C)[C@@]46OO5)nn2)cc1	400	280	110	120	90	120
CCCCCc1ccc(-c2cn([C@@H]3O[C@@H]4O[C@]5(C)CC[C@H]6[C@H](C)CC[C@@H]([C@H]3C)[C@@]46OO5)nn2)cc1	140	70	90	80	70	70
COc1ccc(-c2cn([C@H]3O[C@@H]4O[C@]5(C)CC[C@H]6[C@H](C)CC[C@@H]([C@@H]3C)[C@@]46OO5)nn2)cc1	220	70	100	70	70	100
C[C@@H]1[C@@H](n2cc(-c3cc(F)cc(F)c3)nn2)O[C@@H]2O[C@]3(C)CC[C@H]4[C@H](C)CC[C@@H]1[C@@]24OO3	1280	450	240	460	540	700
C[C@@H]1[C@@H](n2cc(-c3ccc(F)cc3)nn2)O[C@@H]2O[C@]3(C)CC[C@H]4[C@H](C)CC[C@@H]1[C@@]24OO3	2150	630	410	960	560	840
C[C@H]1[C@H](n2nncc2-c2cc(F)cc(F)c2)O[C@@H]2O[C@]3(C)CC[C@H]4[C@H](C)CC[C@@H]1[C@@]24OO3	170	170	80	70	100	100
C[C@H]1[C@H](n2cc(-c3cc(F)cc(F)c3)nn2)O[C@@H]2O[C@]3(C)CC[C@H]4[C@H](C)CC[C@@H]1[C@@]24OO3	300	130	50	120	140	130
C[C@H]1[C@H](n2cc(-c3cccc(Cl)c3)nn2)O[C@@H]2O[C@]3(C)CC[C@H]4[C@H](C)CC[C@@H]1[C@@]24OO3	290	250	90	240	310	210
Cc1ccc(-c2cn([C@H]3O[C@@H]4O[C@]5(C)CC[C@H]6[C@H](C)CC[C@@H]([C@@H]3C)[C@@]46OO5)nn2)cc1	160	1340	730	1580	1740	700
Cc1ccc(-c2cnnn2[C@@H]2O[C@@H]3O[C@]4(C)CC[C@H]5[C@H](C)CC[C@@H]([C@H]2C)[C@@]35OO4)cc1	290	110	40	190	100	110
C[C@@H]1[C@@H](n2cc(-c3ccccc3C(F)(F)F)nn2)O[C@@H]2O[C@]3(C)CC[C@H]4[C@H](C)CC[C@@H]1[C@@]24OO3	1070	530	350	620	400	480
COc1ccc(-c2cn([C@@H]3O[C@@H]4O[C@]5(C)CC[C@H]6[C@H](C)CC[C@@H]([C@H]3C)[C@@]46OO5)nn2)cc1	490	390	130	360	300	130
CC(=O)O[C@H]1C(=O)[C@@]2(C)[C@H]([C@H](OC(=O)c3ccccc3)[C@]3(O)C[C@H](OC(=O)[C@H](O)[C@@H](NC(=O)c4ccccc4)c4ccccc4)C(C)=C1C3(C)C)[C@]1(OC(C)=O)CO[C@@H]1C[C@@H]2O [PACLITAXEL]	10	20	20	30	10	10
